Test results taken from ChEMBL document CHEMBL6127097, “Structure-Guided Discovery of cis-Hexahydro-pyrido-oxazinones as Reversible, Drug-like Monoacylglycerol Lipase Inhibitors” (J Med Chem, 2024).
pIC50, pKd: −log10 of the molar value. Active and inactive are the calls of the source.

Key:
[1] = Volume of distribution at steady state in Wistar rat at 1 mg/kg, iv measured upto 24 hrs by LC-MS/MS analysis; format: ADME, organism-based; conditions: in vivo, read-out: Vdss
How it was run: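 Male Wistar rats (N = 3) received a single 1 mg/kg i.v. dose as a solution in NMP/0.9% NaCl (30:70, 2 mL/kg). Blood was drawn at 0.083, 0.25, 0.5, 1, 2, 4, 7 and 24 h onto K2EDTA, and plasma was separated by centrifugation at 3000g for 15 min at 4 °C. Concentrations were measured by LC-MS/MS, and Vss was derived by noncompartmental analysis.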

[2] = Average drug concentration in mouse plasma at 3 mg/kg, ip measured after 4 hrs; format: ADME, organism-based; conditions: in vivo
How it was run: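 Mice received 3, 10 or 30 mg/kg i.p. The compound was dissolved in DMSO/Tween 80 (1:1) and diluted with 8 parts saline (NaCl/DMSO/TW80 80/10/10). Plasma was taken 4 h after injection and average concentrations reported.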

CYP2C9 = CYP2C9 (Homo sapiens, UniProt P11712); experiment: Inhibition of CYP2C9 (unknown origin) at 10 uM relative to control; format: ADME
[3] = Clearance in Wistar rat at 1 mg/kg, iv measured upto 24 hrs by LC-MS/MS analysis; format: ADME, organism-based; conditions: in vivo
How it was run: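 Male Wistar rats (N = 3 per group) received a single dose. The i.v. dose was 1 mg/kg in NMP/0.9% NaCl 30:70. The p.o. dose was 5 mg/kg in NMP/HPMC/diisooctyl sulfosuccinate 10:90. Blood was taken into K2EDTA from 0.083 (i.v.) or 0.25 h to 24 h. Plasma was assayed by LC-MS/MS and analysed non-compartmentally.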

Monoglyceride lipase [4] = biological target: T1, Monoglyceride lipase (Rattus norvegicus, UniProt Q8R431); experiment: Binding affinity to rat MAGL assessed as equilibrium dissociation constant by SPR analysis
T1 sequence (Q8R431 whole entry): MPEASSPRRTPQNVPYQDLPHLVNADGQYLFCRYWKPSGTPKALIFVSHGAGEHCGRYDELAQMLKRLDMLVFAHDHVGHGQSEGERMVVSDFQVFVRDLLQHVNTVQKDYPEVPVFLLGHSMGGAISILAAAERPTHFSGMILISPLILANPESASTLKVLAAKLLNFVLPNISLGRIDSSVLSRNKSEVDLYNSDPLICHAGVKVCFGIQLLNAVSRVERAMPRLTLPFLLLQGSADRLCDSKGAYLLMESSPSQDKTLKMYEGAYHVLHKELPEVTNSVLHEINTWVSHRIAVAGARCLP
How it was run: (§1)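 Human or rat MAGL was immobilized by amine coupling without ethanolamine quenching. Runs were done at 18 °C in 10 mM HEPES, 150 mM NaCl, 0.05% P20, 50 µM EDTA, pH 7.4, with 1% DMSO. Single-cycle kinetics used five concentrations, top 1 µM in 2-fold steps, at 30 µL/min, giving kon, koff and Kd.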

[5] = Genotoxicity in Salmonella typhimurium by Ames test; format: toxicity; conditions: salmonella enterica subsp. enterica serovar typhimurium
[6] = Average drug concentration in mouse plasma at 30 mg/kg, ip measured after 24 hrs; format: ADME, organism-based; conditions: in vivo
How it was run: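 In a time course, mice were injected i.p. with 30 mg/kg in NaCl/DMSO/Tween 80 (80/10/10). Average plasma levels were determined at the stated time points over 24 h.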

[7] = Drug concentration in mouse CSF at 10 mg/kg, ip measured after 4 hrs; format: ADME, organism-based, Cerebrospinal fluid; conditions: read-out: Ct
Monoglyceride lipase [8] = biological target: T2, Monoglyceride lipase (Homo sapiens, UniProt Q99685); experiment: Binding affinity to human MAGL assessed as equilibrium dissociation constant by SPR analysis; how it was run: as §1
T2 sequence (Q99685 whole entry): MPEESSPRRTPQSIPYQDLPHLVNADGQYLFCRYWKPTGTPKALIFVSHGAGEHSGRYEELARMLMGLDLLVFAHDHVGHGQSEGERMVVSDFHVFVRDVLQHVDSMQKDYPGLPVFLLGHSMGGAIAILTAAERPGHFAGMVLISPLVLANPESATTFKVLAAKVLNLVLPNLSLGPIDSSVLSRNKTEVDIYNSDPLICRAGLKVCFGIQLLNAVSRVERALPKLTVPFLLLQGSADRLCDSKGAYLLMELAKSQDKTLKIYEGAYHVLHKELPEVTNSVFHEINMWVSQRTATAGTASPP

[9] = Clearance in rat microsomes; format: ADME, Microsome
[10] = Plasma protein binding in mouse assessed as fraction unbound by equilibrium dialysis based LC-MS/MS method; format: ADME, cell-free
How it was run: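 Equilibrium dialysis across a 12–14 kDa cutoff membrane in a Teflon 96-well device. Pooled frozen plasma is adjusted to pH 7.4 and spiked at 1000 nM initial total, against Soerensen buffer pH 7.4. Incubation is 5 h at 37 °C, 5% CO2, with diazepam control in each well. %fu = 100 × buffer/matrix concentration after dialysis; recovery accepted at 80–120%.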

[11] = Inhibition of Cynomolgus monkey MAGL using native substrate by Rapidfire MS assay
[12] = Drug concentration in mouse CSF at 30 mg/kg, ip measured after 4 hrs; format: ADME, organism-based, Cerebrospinal fluid; conditions: read-out: Ct
[13] = Plasma protein binding in rat assessed as fraction unbound by equilibrium dialysis based LC-MS/MS method; format: ADME, cell-free
[14] = biological target: T3, Monoacylglycerol lipase ABHD6 (Mus musculus) (UniProt Q8R2Y0); experiment: Inhibition of ABHD6 in mouse brain lysates at 10 uM by ABPP assay; format: subcellular
T3 sequence (whole entry): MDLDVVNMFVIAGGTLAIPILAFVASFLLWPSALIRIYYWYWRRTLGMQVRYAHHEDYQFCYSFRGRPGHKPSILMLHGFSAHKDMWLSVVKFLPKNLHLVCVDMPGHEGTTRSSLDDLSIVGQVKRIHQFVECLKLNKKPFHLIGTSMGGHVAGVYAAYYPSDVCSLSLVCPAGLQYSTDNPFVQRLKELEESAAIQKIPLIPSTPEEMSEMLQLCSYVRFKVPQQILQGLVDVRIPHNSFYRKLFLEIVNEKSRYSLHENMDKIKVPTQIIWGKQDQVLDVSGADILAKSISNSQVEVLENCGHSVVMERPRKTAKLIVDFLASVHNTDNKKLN
How it was run: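 Gel-based activity-based protein profiling of hydrolases, with the inhibitor at 10 µM.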

[15] = biological target: T4, Monoglyceride lipase (Mus musculus) (UniProt O35678); experiment: In vivo receptor occupancy at MAGL receptor in mouse at 30 mg/kg, ip measured after 16 hrs; format: functional, organism-based
T4 sequence (whole entry): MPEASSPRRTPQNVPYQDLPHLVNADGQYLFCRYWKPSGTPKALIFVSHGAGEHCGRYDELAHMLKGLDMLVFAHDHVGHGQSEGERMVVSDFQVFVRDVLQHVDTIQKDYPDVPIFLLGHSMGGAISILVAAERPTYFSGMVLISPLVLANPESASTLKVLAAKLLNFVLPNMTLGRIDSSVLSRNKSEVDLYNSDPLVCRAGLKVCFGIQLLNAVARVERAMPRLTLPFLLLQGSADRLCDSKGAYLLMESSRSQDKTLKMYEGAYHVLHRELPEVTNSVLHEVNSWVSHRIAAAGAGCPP
How it was run: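 Mice dosed 30 mg/kg i.p. in NaCl/DMSO/TW80 (80/10/10). Brain proteome was prepared at set time points over 24 h and MAGL occupancy read by activity-based protein profiling.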

Sequence of CYP2C9 (P11712 whole entry): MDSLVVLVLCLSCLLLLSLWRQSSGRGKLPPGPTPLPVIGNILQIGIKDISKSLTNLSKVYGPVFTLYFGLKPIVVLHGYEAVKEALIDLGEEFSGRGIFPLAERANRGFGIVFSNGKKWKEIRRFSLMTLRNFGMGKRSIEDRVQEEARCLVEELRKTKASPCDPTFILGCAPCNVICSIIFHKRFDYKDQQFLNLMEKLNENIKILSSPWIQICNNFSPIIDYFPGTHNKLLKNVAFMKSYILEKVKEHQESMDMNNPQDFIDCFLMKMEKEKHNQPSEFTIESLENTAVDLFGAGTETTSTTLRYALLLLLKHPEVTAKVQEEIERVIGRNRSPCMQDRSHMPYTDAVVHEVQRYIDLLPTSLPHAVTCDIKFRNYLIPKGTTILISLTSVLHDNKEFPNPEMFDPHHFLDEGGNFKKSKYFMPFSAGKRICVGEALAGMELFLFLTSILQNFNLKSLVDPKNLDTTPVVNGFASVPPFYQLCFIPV

Structure (SMILES)	Vd [1]	Cave [2]	inhibition at 10 µM (CYP2C9)	clearance [3]	pKd (Monoglyceride lipase [4])	Activity [5]	Cave [6]	concentration at 4 h [7]	pKd (Monoglyceride lipase [8])	microsomal CLint [9]	fraction unbound [10]	pIC50 [11]	concentration at 4 h [12]	fraction unbound [13]	inhibition [14]	Activity [15]
O=C1CO[C@H]2CCN(C(=O)N3CCC(Cc4ccc(C(F)(F)F)cc4)CC3)C[C@H]2N1 [listing 1 of 2 here]	1.3 L/kg	1901 nM	3%	4.6 mL/min/kg	7.19	Non-Toxic	100 nM	123 nM	7.35	11 µL/min/mg	0.047	7.80	455 nM	0.032	–	–
O=C1CO[C@H]2CCN(C(=O)N3CCC(Cc4ccc(C(F)(F)F)cc4)CC3)C[C@H]2N1 [listing 2 of 2 here]	–	–	–	–	–	–	–	–	–	–	–	–	–	–	inactive	60%
